Source: publication PMC6415796 (Nano letters, 2015)
“Also recorded” adds a separate entry of the source. Strand notation (5' to 3'): a small letter for the sugar, then the base; units joined by * are phosphorothioate-linked, units joined directly phosphodiester-linked; [ ] holds rarer units or linkages, { } end groups; capitals alone tell only the bases. [tcDNA-N] = tricyclo-DNA nucleotide (N: the base); m = 2'-O-methyl

Legend:
[1] = tested on: class A scavenger receptor subtypes (SCARAs); assay: PPMO splice-switching activity; assay type: cell-based, murine; settings: for Effect of SR ligand or control on splice-switching activity of PPMO: differentiated C2C12, ligand 50 μg/ml for 1 h before PPMO 500 nM for 4 h in Opti-MEM, then 20 h, nested RT-PCR
[2] = DLS analysis of ASOs in PBS; assay type: physicochemical; settings: 1 mM ASO in PBS, each measured 3 times
[3] = DLS after incubation with physiological albumin solution; assay type: physicochemical; settings: equal volume BSA 4.25 g/dL in PBS, 1 h at 37 °C, diluted 10x before DLS
[4] = tested on: Differentiated C2C12 cells; assay: Uptake of FITC-labelled ASOs with SR ligands; assay type: cell-based, murine; settings: ligand pretreatment 1 h, then FITC-ASO 200 nM for 4 h
In short: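 C2C12 cells were grown in DMEM with 10% FBS, then differentiated 3-4 days in DMEM with 2% horse serum (2.5x10⁴/cm²). Cells were pretreated 1 h with scavenger-receptor ligands or control polyanions at 100 μg/ml. They were then given FITC-2'OMePS or FITC-tcDNA (200 nM) for 4 h, washed, and methanol-fixed (-20 °C, 10 min). Mean fluorescence intensity came from microscopy images; one-way ANOVA, mean ± SEM.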

[5] = Critical micelle concentration by dye micellization method; assay type: physicochemical; settings: eosin Y 0.019 mM, absorbance at 542 nm, rounded value
[6] = Zeta potential measurement; assay type: physicochemical
[7] = Uptake and activity comparison of fluorescently labelled ASOs; assay type: cell-based; settings: Fig. S4
[8] = TEM visualization of self-assembled nanoparticles; assay type: physicochemical; settings: Fig. S3
SCARA1 = molecular target: T1, SCARA1 (Mus musculus, UniProt P30204); assay: Dmd exon 23 skipping; assay type: in vivo, mice; settings: 10 mg/kg intravenous, 1 week, n=4, qPCR
T1 sequence (P30204 1-351 limits assumed): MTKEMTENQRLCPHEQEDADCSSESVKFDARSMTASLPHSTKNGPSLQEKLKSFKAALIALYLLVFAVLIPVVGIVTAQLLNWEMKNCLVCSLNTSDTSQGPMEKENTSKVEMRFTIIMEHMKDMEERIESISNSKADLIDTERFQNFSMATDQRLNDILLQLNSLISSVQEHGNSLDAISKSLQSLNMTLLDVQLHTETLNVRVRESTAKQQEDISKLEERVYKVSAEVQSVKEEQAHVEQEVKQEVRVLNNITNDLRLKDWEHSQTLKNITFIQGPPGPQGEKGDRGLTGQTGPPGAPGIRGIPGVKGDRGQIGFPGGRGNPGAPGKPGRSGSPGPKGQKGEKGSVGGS
In short: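 SCARA1-/- and C57BL/6 mice (14 months old, n = 4) received 10 mg/kg peptide–PMO conjugate in 0.9% saline via tail vein. After one week, tibialis anterior, diaphragm and heart were snap-frozen. Multiplex Taqman qPCR on 25 ng cDNA used FAM primers spanning exon 20-21 and HEX primers spanning exon 23-24. Skipping percentage came from normalising exon 23-24 to exon 20-21 amplification.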

Substance: dextran sulfate
- Effect of SR ligand or control on splice-switching activity of PPMO [1]: completely inhibited

Substance: 2’OMe: 2’Omethyl phosphorothioate ASO 5’- GGCCAAACCUCGGCUUACCU-3’, synthesized by IDT (antisense mG*mG*mC*mC*mA*mA*mA*mC*mC*mU*mC*mG*mG*mC*mU*mU*mA*mC*mC*mU)
- DLS population profile (peaks) [2]: predominant peak was of singular molecules
- DLS size of predominant peak (singular molecules) [2]: around 2 nm
- DLS particulate peaks in albumin model [3]: failed to do so
- Uptake in the presence of fucoidin and dextran sulfates [4]: only partially inhibited

Substance: chondroitin sulfate
- Effect of SR ligand or control on splice-switching activity of PPMO [1]: no effect

Substance: RXRRBRRXRRBRXB [PPMO]
- DLS population profile (peaks) [2]: two peaks, one for singular molecules and one representing a particulate population
- DLS particulate peaks in albumin model [3]: high intensity particulate peaks
- Critical micelle concentration (CMC) [5]: about 1.4 μM
- Zeta potential ([6]; in PBS): -1.21 ± 0.63
- Zeta potential ([6]; in serum-free medium): -3.48 ±2.31
- Zeta potential ([6]; in water): 10 ± 2.70
- Extent of uptake relative to other chemistries [7]: several folds higher uptake than the other two chemistries

Substance: tcDNA: phosphorothioated tricyclo DNA 5’-AACCTCGGCTTACCT-3’, synthesized by SYNTHENA (all [tcDNA-N], all phosphorothioate, methylation of C not given here)
- Extent of uptake relative to other chemistries [7]: significantly higher than that of 2’OMe

Substance: RXRRBRRXR YQFLI RXRBRXRB [Pip6a-PMO]
- Nanoparticle formation and relative size by TEM [8]: spontaneously forms nanoparticles; also recorded: smaller than B-PMO nanoparticles
- Uptake in the presence of SR ligands ([1]; Fig. S3): significantly inhibited
- Exon 23-skipping activity in SCARA1 knock-out versus wild-type mice, diaphragm (SCARA1): significantly reduced
- Exon 23-skipping activity in SCARA1 knock-out versus wild-type mice, heart (SCARA1): significantly reduced

Substance: fucoidin sulfate
- Effect of SR ligand or control on splice-switching activity of PPMO [1]: completely inhibited
